The values below come from ChEMBL document CHEMBL1129542, “trans-2-Aryl-N,N-dipropylcyclopropylamines: synthesis and interactions with 5-HT(1A) receptors” (J Med Chem, 1996).

pKi: −log10 of the molar value.

One may read the pKi as the negative decadic logarithm of the Ki, by convention in mol/L. Higher therefore signals a low Ki.

Assay [1] concerns the target T1, 5-hydroxytryptamine receptor 1A (Rattus norvegicus, UniProt P19327).
T1 sequence (P19327 whole entry): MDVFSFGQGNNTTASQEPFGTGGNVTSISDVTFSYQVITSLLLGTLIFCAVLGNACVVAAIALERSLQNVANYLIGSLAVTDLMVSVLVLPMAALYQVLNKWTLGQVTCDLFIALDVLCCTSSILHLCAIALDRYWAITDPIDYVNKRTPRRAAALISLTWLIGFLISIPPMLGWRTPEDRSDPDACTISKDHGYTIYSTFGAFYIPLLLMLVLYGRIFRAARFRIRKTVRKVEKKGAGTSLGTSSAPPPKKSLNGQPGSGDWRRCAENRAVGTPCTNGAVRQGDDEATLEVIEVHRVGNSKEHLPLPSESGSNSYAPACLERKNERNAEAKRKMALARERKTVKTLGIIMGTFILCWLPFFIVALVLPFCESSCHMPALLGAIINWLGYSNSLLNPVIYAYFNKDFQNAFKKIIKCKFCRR
Description: In vitro binding affinity of compound towards 5-hydroxytryptamine 1A receptor was determined using [3H]8-OH-DPAT as radioligand; range=16-20. The method, boiled down: (§1)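 Rat (male Sprague–Dawley) cortex plus hippocampus membranes, washed twice in 50 mM Tris-HCl with 4.0 mM CaCl2 and 5.7 mM ascorbate, pH 7.5, pretreated with 10 μM pargyline. Competition against 2 nM [3H]-8-OH-DPAT with 1–300 nM compound, 5 mg/mL tissue, 37 °C for 10 min, then filtration. Nonspecific binding defined with 10 μM 5-HT. […] Range derived from the standard error of the estimate.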

Assay [2] deals with T1, 5-hydroxytryptamine receptor 1A. Description: In vitro binding affinity of compound towards 5-hydroxytryptamine 1A receptor was determined using [3H]8-OH-DPAT as radioligand; range=160-430. The method, boiled down: as §1
Assay [3] shares this target. Description: In vitro binding affinity of compound towards 5-hydroxytryptamine 1A receptor was determined using [3H]8-OH-DPAT as radioligand; range=710-980. The method, boiled down: as §1
The target is the same in assay [4]. As to the kind of experiment: In vitro binding affinity of compound towards 5-hydroxytryptamine 1A receptor was determined using [3H]8-OH-DPAT as radioligand; range=12-14. The essentials:
as §1

Assay [5] shares this target. As to the kind of experiment: In vitro binding affinity of compound towards 5-hydroxytryptamine 1A receptor was determined using [3H]8-OH-DPAT as radioligand; range=78-140. The method, boiled down:
as §1

For assay [6] the target is unchanged. As to the kind of experiment: In vitro binding affinity of compound towards 5-hydroxytryptamine 1A receptor was determined using [3H]8-OH-DPAT as radioligand; range=85-130. The method, boiled down:
as §1

Assay [7] shares this target. Description: In vitro binding affinity of compound towards 5-hydroxytryptamine 1A receptor was determined using [3H]8-OH-DPAT as radioligand. The essentials: as §1
The target is the same in assay [8]. As to the kind of experiment: In vitro binding affinity of compound towards 5-hydroxytryptamine 1A receptor was determined using [3H]-8-OH-DPAT as radioligand; range=39-87. The essentials:
as §1

For assay [9] the target is unchanged. As to the kind of experiment: In vitro binding affinity of compound towards 5-hydroxytryptamine 1A receptor was determined using [3H]-8-OH-DPAT as radioligand; range=21-28. The method, boiled down: as §1
Assay [10] has the same target. As to the kind of experiment: In vitro binding affinity of compound towards 5-hydroxytryptamine 1A receptor was determined using [3H]8-OH-DPAT as radioligand; range=20-23. The method, boiled down:
as §1

For assay [11] the target is unchanged. Description: In vitro binding affinity of compound towards 5-hydroxytryptamine 1A receptor was determined using [3H]8-OH-DPAT as radioligand; range=184-503. The essentials:
as §1

For assay [12] the target is unchanged. As to the kind of experiment: In vitro binding affinity of compound towards 5-hydroxytryptamine 1A receptor was determined using [3H]8-OH-DPAT as radioligand; range=19-23.
Assay [13] shares this target. Description: In vitro binding affinity of compound towards 5-hydroxytryptamine 1A receptor was determined using [3H]-8-OH-DPAT as radioligand; range=48-77. The method, boiled down:
as §1

Assay [14] has the same target. As to the kind of experiment: In vitro binding affinity of compound towards 5-hydroxytryptamine 1A receptor was determined using [3H]8-OH-DPAT as radioligand; range=89-280. The method, boiled down: as §1
The target is the same in assay [15]. As to the kind of experiment: In vitro binding affinity of compound towards 5-hydroxytryptamine 1A receptor was determined using [3H]8-OH-DPAT as radioligand; range=2.7-3.6. The essentials: as §1
The target is the same in assay [16]. As to the kind of experiment: In vitro binding affinity of compound towards 5-hydroxytryptamine 1A receptor was determined using [3H]8-OH-DPAT as radioligand; range=63-95. The method, boiled down: as §1
Assay [17] has the same target. As to the kind of experiment: In vitro binding affinity of compound towards 5-hydroxytryptamine 1A receptor was determined using [3H]8-OH-DPAT as radioligand; range=174-224. The essentials: as §1

Consider `CCCN(CCC)[C@@H]1C[C@H]1c1ccccc1OC`, for which the negative logarithm of the Ki (pKi) in [1] was 7.77.
As to `CCCN(CCC)[C@H]1C[C@@H]1c1ccccc1OC`, in assay [2], the pKi is 6.64.
In turn, `CCCN(CCC)[C@H]1C[C@@H]1c1cccs1` gave a pKi in assay [3] of 6.09.
As to `CCCN(CCC)[C@@H]1C[C@H]1c1cccs1`, the pKi in [4] was 7.96.
The same measure, in the same setting: with `CCCN(CCC)C1CC1c1cccs1` (stereo not given) the figure was 7.89.
The compound `CCCN(CCC)C1CC1c1cc(F)ccc1O` (stereo not given) showed a pKi in assay [5] of 7.00.
Regarding `CCCN(CCC)C1CC1c1cccc(F)c1` (stereo not given), the pKi in assay [6] is 7.00.
With `CCCN(CCC)C1CC1c1cc2ccccc2s1` (stereo not given), the pKi in assay [7] was < 6.00.
Regarding `CCCN(CCC)[C@@H]1C[C@H]1c1cc(F)ccc1OC`, in [8], the negative-log Ki (pKi) is 7.22.
Compound `CCCN(CCC)C1CC1c1ccccc1` (stereo not given) gave a pKi in assay [9] of 7.62.
As for `CCCN(CCC)C1CC1c1ccccc1Br` (stereo not given), in [10], the pKi is 7.66.
`CCCN(CCC)[C@H]1C[C@@H]1c1cc(F)ccc1O` had a pKi in assay [11] of 6.46.
Turning to `CCCN(CCC)C1CC1c1ccsc1` (stereo not given), in assay [12], the pKi is 7.68.
`CCCN(CCC)C1CC1c1ccccc1F` (stereo not given) had a pKi in [13] of 7.23.
For the compound `CCCN(CCC)C1CC1c1ccccc1C(F)(F)F` (stereo not given), in [7], the pKi was < 6.00.
For the compound `CCCN(CCC)C1CC1c1cccc(Cl)c1Cl` (stereo not given), the pKi in assay [7] was < 6.52.
Regarding `CCCN(CCC)C1CC1c1cc(F)ccc1OC` (stereo not given), the pKi in assay [14] is 6.85.
In assay [15], `CCCN(CCC)[C@@H]1C[C@H]1c1cc(F)ccc1O` had a pKi of 8.49.
`CCCN(CCC)C1CC1c1ccc(F)cc1` (stereo not given) had a pKi in assay [16] of 7.12.
`CCCN(CCC)[C@H]1C[C@@H]1c1cc(F)ccc1OC`: in assay [17], the pKi is 6.70.
